Screens: PubChem, several laboratories
Hits are enriched below; roughly 2.6% of the tested compounds scored in any of these assays.
NR2E3 ag-1 = inhibitors of NR2E3-RetCOR corepressor binding, primary screen, NR2E3 agonist project, biochemical, TR-FRET, GST-NR2E3, biotin-RetCOR; 1536-well; inhibition of corepressor binding, % at 4.78 µM; 0.12% of 320,000 active; Photoreceptor-specific nuclear receptor (Homo sapiens), Q9Y5X4;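 active = percent inhibition above the cutoff of mean plus 3 SD of all tested compounds, set per screening campaign, cut at about 20% in these data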;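 note: 0% = DMSO wells and 100% = biotin wells as full block of FRET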
Target sequence (Q9Y5X4 whole entry, looked up): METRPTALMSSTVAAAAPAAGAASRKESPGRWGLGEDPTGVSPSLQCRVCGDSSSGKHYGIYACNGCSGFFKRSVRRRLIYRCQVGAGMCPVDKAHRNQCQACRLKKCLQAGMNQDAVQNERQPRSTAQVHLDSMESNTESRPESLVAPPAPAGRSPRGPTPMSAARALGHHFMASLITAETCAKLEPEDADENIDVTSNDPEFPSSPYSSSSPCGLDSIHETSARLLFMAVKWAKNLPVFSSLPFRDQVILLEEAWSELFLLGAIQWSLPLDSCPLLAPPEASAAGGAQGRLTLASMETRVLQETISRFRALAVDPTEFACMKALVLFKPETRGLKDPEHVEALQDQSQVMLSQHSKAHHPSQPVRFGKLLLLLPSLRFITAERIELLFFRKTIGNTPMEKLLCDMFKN
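Material – GST-tagged NR2E3 plus biotinylated RetCOR corepressor · Quantity – NR2E3 fusion 1.35 nM · Times – 5 h incubation at 4 °C · Medium – pH 7.5 Tris-based buffer · Technique – TR-FRET, Eu(K)-anti-GST donor, streptavidin-D2 acceptor, ex 340, em 617/671 nm · Benchmarks – high control biotin, low control 0.6% DMSO · Format – 1536-well plates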
Rev-erbA mod = modulators of Rev-erb alpha DNA binding, primary screen, biochemical, FITC-DNA, fluorescence polarization, uHTS | Rev-erbα–FITC-DNA binding, 90 min | activity, % at 10 µM | 0.79% of 370,000 active | AID 1259318, 2017;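 active = activity above about 14%, limit read from the data; passing the limit was not always enough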;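 note: 0% = DMSO wells with 35 nM protein and 100% = DMSO wells with 750 nM protein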
rCAG binder = binders of r(CAG) RNA repeats, primary screen, biochemical, fluorescence | r(CAG) RNA repeat, TO-PRO-1 dye displacement fluorescence | inhibition, % at 3 µM | 1.3% of 370,000 active | AID 651821, 2012;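 active = inhibition above the plate cutoff, the mean of all test compounds on that plate plus 3 SD, cut at about 35% in these data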;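 note: 0% = DMSO alone and 100% = 100 µM mitoxantrone as full dye displacement; higher means more dye released from RNA so lower well fluorescence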
NR2E3 ag-2 = NR2E3 agonists in two-hybrid cells, primary screen, cell-based, luminescence, CHO-S, Gal4-NCOR/VP16-NR2E3. inhibition of corepressor binding, % at 3.98 µM. luciferase. Photoreceptor-specific nuclear receptor (Homo sapiens), Q9Y5X4. 0.35% of 360,000 active. AID 602229, 2012;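 active = inhibition above the mean of all tested compounds plus 3 SD, cut at about 70% in these data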;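 note: 0% = DMSO with NR2E3 transfected cells and 100% = cells lacking NR2E3 construct; higher means lower luciferase signal from less NR2E3 corepressor binding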
PG9 binder = binders of HIV-1 gp120 antibody PG9, primary screen, biochemical, TR-FRET; HIV-1 gp120 / PG9 antibody interaction; TR-FRET gp120-PG9 antibody binding; inhibition, % at 6.7 µM; 0.43% of 360,000 active; in the data active = inhibition above about 8.5%
PG9 binder conf = binders of anti-gp120 antibody PG9, confirmation, biochemical, TR-FRET | shares compounds with PG9 binder | 90% of 1,500 active | inhibition, % at 6.7 µM | TR-FRET PG9 antibody binding; in the data active = inhibition above about 9%
PGV04 counter = binders of control antibody PGV04, counter-screen for PG9 antibody binder project, biochemical, TR-FRET, distinct HIV envelope site | 95% of 1,500 active | TR-FRET PGV04 antibody-gp120 binding | inhibition, % at 6.7 µM | shares compounds with PG9 binder; in the data active = inhibition above about 9.5%
PG9 binder DR = small-molecule binders of antibody PG9, dose response, biochemical, TR-FRET, HIV-1 gp120 antibody; TR-FRET PG9 antibody-gp120 binding inhibition; shares compounds with PG9 binder; AID 651848, 2012; IC50, µM; 95 tested, under 10 active; in the data active = IC50 below about 10 µM
PGV04 DR counter = binders of control antibody PGV04, dose response, counter-screen for PG9 antibody binder project, biochemical, TR-FRET, distinct HIV envelope site; shares compounds with PG9 binder; TR-FRET binding to control antibody PGV04; IC50, µM; 20% of 95 active; AID 651937, 2012
PG126 binding DR = binders of control antibody PG126, dose response, counter-screen for PG9 antibody binder project, biochemical, TR-FRET, distinct HIV envelope site | shares compounds with PG9 binder | AID 651939, 2012 | TR-FRET binding to antibody PG126, counterscreen | 20% of 95 active | IC50, µM
* marks the source's active call; other numbers are inactive results; i = inactive; · = no result given. Cut-off read from the data, not from the text of the source, unless noted: active = IC50 below about 9 µM; inactive = the rest.

SMILES	NR2E3 ag-1	Rev-erbA mod	rCAG binder	NR2E3 ag-2	PG9 binder	PG9 binder conf	PGV04 counter	others
CCOC(=O)C(C(C)=O)c1c(Br)c(O)c(O)c2c(C(=O)c3ccc(C)cc3)coc12 (stereo not given)	1	0	19	26	9.4*	18*	19*
CCOC(=O)Cc1cc(=O)n2[nH]c(C)c(-c3ccccc3)c2n1	0	5	16	10	-1	·	·
Cc1ccc(C2C(C#N)=C(N)SC(N)=C2C#N)cc1	·	1	13	-3	13*	7	8
CC(=O)CSc1nc(-c2cccs2)c(C#N)c(=O)[nH]1	·	1	11	-11	49*	53*	65*
O=C1COc2ccc(C(=O)COC(=O)c3ccc(F)cc3Cl)cc2N1	·	14	5	-13	32*	37*	47*
CCN(CC)CCNC(=O)c1cc(-c2ccc(Br)s2)nc2ccccc12	7	1	8	13	15*	26*	50*
CCCC(C)(C)C(=O)N1CCC1(C)C(=O)Nc1ccc(OC)c(OC)c1 (stereo not given)	·	-1	-2	-7	2	·	·
O=C(COC(=O)c1cn(-c2ccccc2)nc1-c1ccccc1)Nc1ncc(Cl)cc1Cl	5	8	12	-3	15*	22*	33*
COC(=O)c1cc(-c2cccc(OC)c2)c2c(=O)[nH]c(=O)n(C)c2n1	-2	8	1	-30	8.8*	18*	24*
Cc1ccc(C(=O)C2=C(O)C(=O)N(c3ncccn3)C2c2ccccc2F)o1 (stereo not given)	6	-1	5	1	14*	25*	32*
N#C/C(=C\c1ccc(Sc2ccc(Cl)cc2)o1)c1nc2ccccc2[nH]1	1	3	10	-56	-1	·	·
Cn1c(=O)c(Sc2ccccc2)c(O)c2ccccc21	3	5	-3	-30	0	·	·
O=C(COC(=O)c1cc(Cl)ccc1O)c1ccc2c(c1)OCO2	1	8	-1	-22	11*	10*	15*
CC(C)Sc1nc(-c2cccs2)nc2cc(Cl)ccc12	·	-1	1	5	-1	·	·
COc1ccc2c(c1)[C@@H](NC(=O)C(F)(F)F)[C@@H]1CCCC[C@]21c1ccccc1	·	1	0	·	1	·	·
Cc1cc(NC(=O)CCN2C(=O)/C(=C/c3ccccc3F)SC2=S)no1	2	-1	3	·	1	·	·
Cn1c(C(=O)Nc2ccc(Cl)cc2)cc2cc(Cl)ccc21	0	3	3	-12	14*	9.2*	16*
Cc1ccccc1NC(=O)CSc1[nH]c(=O)cc(C)c1C#N	1	0	16	-4	1	·	·
